Source: ChEMBL document CHEMBL1143813, “Assessment and continued validation of the malaria SYBR green I-based fluorescence assay for use in malaria drug screening” (Antimicrob Agents Chemother, 2007)
Values after ≈ are worked out from the molar mass of the structure shown.

Assays:
Type in all cases: functional, organism-based
Plasmodium falciparum [1] = assay: (§1) In vitro antimalarial activity against Plasmodium falciparum D6 after 72 hrs in SYBR green fluorescence assay; conditions: D6, 72 h
Method in brief: (§2)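 P. falciparum D6 or W2 at late-ring/early-trophozoite stage, conditioned 3–4 days in the test medium (TCM, TCMA with Albumax I in place of plasma, FAF folic acid/pABA-free, or FAFA). Cultured 72 h at 37°C (5% CO₂, 5% O₂, N₂) with 11 twofold drug dilutions, 1% parasitemia, 2% hematocrit. SYBR green I lysis buffer added, 1 h at room temperature, RFU read. Plate-edge wells excluded.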

Plasmodium falciparum [2] = assay: Antimalarial activity against Plasmodium falciparum D6 as reduced [3H]hypoxanthine uptake after 72 hrs
Plasmodium falciparum [3] = assay: as §1; conditions: D6, 72 h; method in brief: as §2; remark: listed apart in the source
Plasmodium falciparum [4] = assay: Antimalarial activity against Plasmodium falciparum W2 as reduced [3H]hypoxanthine uptake after 72 hrs
Plasmodium falciparum [5] = assay: (§3) In vitro antimalarial activity against Plasmodium falciparum W2 after 72 hrs in SYBR green fluorescence assay; conditions: W2, 72 h
Plasmodium falciparum [6] = assay: as §3; conditions: W2, 72 h; method in brief: as §2; remark: listed apart in the source
Plasmodium falciparum [7] = assay: In vitro antimalarial activity against Plasmodium falciparum W2 after 72 hrs by SYBR green fluorescence assay; conditions: W2, 72 h; method in brief: as §2
Plasmodium falciparum [8] = assay: as §1; conditions: D6, 72 h; method in brief: as §2; remark: listed apart in the source
Plasmodium falciparum [9] = assay: In vitro antimalarial activity against Plasmodium falciparum D6 after 72 hrs by SYBR green fluorescence assay; conditions: D6, 72 h; method in brief: as §2
Plasmodium falciparum [10] = assay: as §3; conditions: W2, 72 h; remark: listed apart in the source

Structure (SMILES): C=CC1CN2CC[C@H]1C[C@H]2[C@H](O)c1ccnc2ccc(OC)cc12 (single isomer, unassigned) [QUININE]
- IC50 (Plasmodium falciparum [1]): 0.0149 µg/mL (≈ 0.0459 µM)
- IC50 (Plasmodium falciparum [2]): 5 ng/mL (≈ 0.0154 µM)
- IC50 (Plasmodium falciparum [3]): 0.0119 µg/mL (≈ 0.0367 µM)
- IC50 (Plasmodium falciparum [4]): 0.036 µg/mL (≈ 0.111 µM)
- IC50 (Plasmodium falciparum [5]): 0.162 µg/mL (≈ 0.5 µM)
- IC50 (Plasmodium falciparum [6]): 0.167 µg/mL (≈ 0.516 µM)
- IC50 (Plasmodium falciparum [7]): 0.129 µg/mL (≈ 0.396 µM)
- IC50 (Plasmodium falciparum [8]): 0.0158 µg/mL (≈ 0.0487 µM)
- IC50 (Plasmodium falciparum [9]): 0.0113 µg/mL (≈ 0.0348 µM)

Structure (SMILES): C[C@@H]1CC[C@H]2[C@@H](C)C(=O)O[C@@H]3O[C@@]4(C)CC[C@@H]1[C@]32OO4 [ARTEMISININ]
- IC50 (Plasmodium falciparum [2]): 2.4 ng/mL (≈ 0.0085 µM)
- IC50 (Plasmodium falciparum [3]): 0.0016 µg/mL (≈ 0.00567 µM)
- IC50 (Plasmodium falciparum [10]): 0.0011 µg/mL (≈ 0.0039 µM)
- IC50 (Plasmodium falciparum [4]): 0.0017 µg/mL (≈ 0.00602 µM)
- IC50 (Plasmodium falciparum [5]): 0.0012 µg/mL (≈ 0.00425 µM)
- IC50 (Plasmodium falciparum [6]): 0.001 µg/mL (≈ 0.00354 µM)
- IC50 (Plasmodium falciparum [8]): 0.00125 µg/mL (≈ 0.00443 µM)

Structure (SMILES): CC[C@H]1OC(=O)[C@H](C)[C@@H](O[C@H]2C[C@@](C)(OC)[C@@H](O)[C@H](C)O2)[C@H](C)[C@@H](O[C@@H]2O[C@H](C)C[C@H](N(C)C)[C@H]2O)[C@](C)(O)C[C@@H](C)CN(C)[C@H](C)[C@@H](O)[C@]1(C)O [AZITHROMYCIN]
- IC50 (Plasmodium falciparum [1]): 10.1 µg/mL (≈ 13.4 µM)
- IC50 (Plasmodium falciparum [2]): 3750 ng/mL (≈ 5 µM)
- IC50 (Plasmodium falciparum [3]): 14.4 µg/mL (≈ 19.2 µM)
- IC50 (Plasmodium falciparum [10]): 4.49 µg/mL (≈ 5.99 µM)
- IC50 (Plasmodium falciparum [4]): 5.5 µg/mL (≈ 7.34 µM)
- IC50 (Plasmodium falciparum [5]): 1.85 µg/mL (≈ 2.47 µM)
- IC50 (Plasmodium falciparum [6]): 1.62 µg/mL (≈ 2.17 µM)
- IC50 (Plasmodium falciparum [7]): 2.73 µg/mL (≈ 3.65 µM)
- IC50 (Plasmodium falciparum [8]): 10.1 µg/mL (≈ 13.5 µM)
- IC50 (Plasmodium falciparum [9]): 15.3 µg/mL (≈ 20.4 µM)

Structure (SMILES): Nc1ccc(S(=O)(=O)c2ccc(N)cc2)cc1 [DAPSONE]
- IC50 (Plasmodium falciparum [1]): 0.0031 µg/mL (≈ 0.0125 µM)
- IC50 (Plasmodium falciparum [2]): 2.9 ng/mL (≈ 0.0117 µM)
- IC50 (Plasmodium falciparum [3]): 0.0102 µg/mL (≈ 0.0411 µM)
- IC50 (Plasmodium falciparum [10]): 0.242 µg/mL (≈ 0.973 µM)
- IC50 (Plasmodium falciparum [4]): 0.124 µg/mL (≈ 0.5 µM)
- IC50 (Plasmodium falciparum [5]): 0.156 µg/mL (≈ 0.629 µM)

Structure (SMILES): C[C@H]1c2cccc(O)c2C(=O)C2=C(O)[C@]3(O)C(=O)C(C(N)=O)=C(O)[C@@H](N(C)C)[C@@H]3[C@@H](O)[C@@H]21.O [DOXYCYCLINE]
- IC50 (Plasmodium falciparum [1]): 0.857 µg/mL
- IC50 (Plasmodium falciparum [2]): 483 ng/mL
- IC50 (Plasmodium falciparum [3]): 1.85 µg/mL
- IC50 (Plasmodium falciparum [10]): 2.13 µg/mL
- IC50 (Plasmodium falciparum [4]): 0.814 µg/mL
- IC50 (Plasmodium falciparum [5]): 1.86 µg/mL
- IC50 (Plasmodium falciparum [6]): 2.41 µg/mL
- IC50 (Plasmodium falciparum [7]): 2.28 µg/mL
- IC50 (Plasmodium falciparum [8]): 1.18 µg/mL
- IC50 (Plasmodium falciparum [9]): 2.37 µg/mL

Structure (SMILES): O[C@@H](c1cc(C(F)(F)F)nc2c(C(F)(F)F)cccc12)[C@H]1CCCCN1 [MEFLOQUINE]
- IC50 (Plasmodium falciparum [1]): 0.0328 µg/mL (≈ 0.0867 µM)
- IC50 (Plasmodium falciparum [3]): 0.016 µg/mL (≈ 0.0423 µM)
- IC50 (Plasmodium falciparum [10]): 0.0097 µg/mL (≈ 0.0256 µM)
- IC50 (Plasmodium falciparum [4]): 0.0023 µg/mL (≈ 0.00608 µM)
- IC50 (Plasmodium falciparum [5]): 0.0174 µg/mL (≈ 0.046 µM)
- IC50 (Plasmodium falciparum [6]): 0.0162 µg/mL (≈ 0.0428 µM)
- IC50 (Plasmodium falciparum [7]): 0.0089 µg/mL (≈ 0.0235 µM)
- IC50 (Plasmodium falciparum [8]): 0.0437 µg/mL (≈ 0.116 µM)
- IC50 (Plasmodium falciparum [9]): 0.0199 µg/mL (≈ 0.0526 µM)

Structure (SMILES): CCc1nc(N)nc(N)c1-c1ccc(Cl)cc1 [PYRIMETHAMINE]
- IC50 (Plasmodium falciparum [1]): 0.0005 µg/mL (≈ 0.00201 µM)
- IC50 (Plasmodium falciparum [2]): 0.1 ng/mL (≈ 0.000402 µM)
- IC50 (Plasmodium falciparum [3]): 0.0004 µg/mL (≈ 0.00161 µM)
- IC50 (Plasmodium falciparum [10]): 0.0376 µg/mL (≈ 0.151 µM)
- IC50 (Plasmodium falciparum [4]): 0.0119 µg/mL (≈ 0.0478 µM)

Structure (SMILES): COc1ncnc(NS(=O)(=O)c2ccc(N)cc2)c1OC [SULFADOXINE]
- IC50 (Plasmodium falciparum [1]): 0.0105 µg/mL (≈ 0.0338 µM)
- IC50 (Plasmodium falciparum [2]): 16 ng/mL (≈ 0.0516 µM)
- IC50 (Plasmodium falciparum [3]): 0.0024 µg/mL (≈ 0.00773 µM)
- IC50 (Plasmodium falciparum [10]): 2.42 µg/mL (≈ 7.79 µM)
- IC50 (Plasmodium falciparum [4]): 1.11 µg/mL (≈ 3.59 µM)
- IC50 (Plasmodium falciparum [5]): 1.64 µg/mL (≈ 5.29 µM)
